Measured values collected from several papers.
Lines come from different studies, so protocols differ.
EGFR del746-750: Epidermal growth factor receptor (EGFR, Homo sapiens, UniProt P00533, del746-750)
EGFR L858R/T790M: Epidermal growth factor receptor (EGFR, Homo sapiens, UniProt P00533, L858R/T790M)
EGFR T790M: Epidermal growth factor receptor (EGFR, Homo sapiens, UniProt P00533, T790M)
EGFR: Epidermal growth factor receptor (EGFR, Homo sapiens, UniProt P00533)
EGFR del752-759: Epidermal growth factor receptor (EGFR, Homo sapiens, UniProt P00533, del752-759)

N[C@@H]1CCN(c2nccc(-c3cnn4ncccc34)n2)C1  remaining binding (EGFR del746-750; binding; 1 µM): 100%
CCC(=O)Nc1cc(Nc2nc(N3CCc4sccc4C3)c3cccnc3n2)c(OC)cc1N1CCC(N(C)C)CC1  inhibition (EGFR L858R/T790M; enzyme activity; inhibitor; ELISA; 0.1 µM): 22.5%
Nc1ncnc2occ(-c3ccc(NC(=O)Nc4cc(C(F)(F)F)ccc4F)cc3)c12  remaining signal (Epidermal growth factor receptor (EGFR, Homo sapiens, UniProt P00533, G719C); cell-free assay; 20 µM): 4.2%
COc1ccc2c(O[C@@H]3C[C@H]4C(=O)N[C@]5(C(=O)O)CC5/C=C\CCCCC[C@H](NC(=O)OC5CCCC5)C(=O)N4C3)cc(-c3csc(NC(=O)C(C)C)n3)nc2c1C (some centres unmarked)  remaining binding (Epidermal growth factor receptor (EGFR, Homo sapiens, UniProt P00533, del747-752/P753S); cell-free assay; competition with immobilised ligand; 1 µM): 81%
O=C(NCCCN1CCOCC1)c1ccc(Nc2nccc(-c3cc4ccccc4s3)n2)cc1  remaining binding (EGFR T790M; binding; competition with immobilised ligand; 1 µM): 90%
CN(C)c1ncnc(-c2ccc3nc(Nc4cc(CN5CCN(C(=O)CC(F)(F)F)CC5)ccn4)[nH]c3c2)c1Cl  remaining binding (Epidermal growth factor receptor (EGFR, Homo sapiens, UniProt P00533, L858R); cell-free assay; competition with immobilised ligand; 1 µM): 100%
C[C@H]1CCN(c2nccc(-c3cnn4ncccc34)n2)C1  remaining binding (EGFR L858R/T790M; binding; 1 µM): 80%
CC(C)[C@@H]1NC(=O)[C@H](CCCNC(=N)N)NC(=O)[C@H](Cc2ccc(O)cc2)NC(=O)[C@H](C(C)C)NC(=O)[C@H](C(C)C)NC(=O)[C@H](CCCNC(=N)N)NC(=O)[C@H](CC(=O)O)NC(=O)[C@H](CC(=O)O)NC(=O)[C@H](C)NC(=O)[C@H](Cc2ccc(O)cc2)NC(=O)[C@H](Cc2ccc(O)cc2)NC(=O)[C@H](Cc2ccccc2)NC(=O)[C@@H](Cc2ccc(O)cc2)NC(=O)CSC[C@@H](C(=O)NCC(N)=O)NC(=O)CC(c2ccccc2)NC1=O (some centres unmarked)  kon (EGFR; binding; SPR): 40200 M⁻¹ s⁻¹
N#CCCc1ccc2c(c1)-c1[nH]c3ccc([N+](=O)[O-])cc3c1CC(=O)N2  remaining signal (EGFR; cell-free assay; 0.5 µM): 94.4%
CCC(=O)N[C@@H]1CC[C@H](C(=O)N(C)c2ccc(-c3nc4ccccc4o3)cc2)C1  remaining binding (Epidermal growth factor receptor (EGFR, Homo sapiens, UniProt P00533, G719S); cell-free assay; competition with immobilised ligand; 1 µM): 96%
COc1cc(-c2cc(-c3ccc(N4CCNCC4)cc3)cnc2N)cc(OC)c1OC  inhibition (EGFR L858R/T790M; enzyme activity; inhibitor; 0.1 µM): 0%
O=C(O)[C@@H]1[C@@H](Cn2nnc3ccccc3c2=O)CC[C@H]1C(=O)c1ccc(OCCC2CCOCC2)cc1  remaining binding (EGFR T790M; cell-free assay; competition with immobilised ligand; 1 µM): 94%
Cc1cnc(NC2CCOCC2)nc1-n1cnc(C(=O)NC(CN)c2cc(F)cc(Cl)c2)c1 (centres unmarked)  remaining activity (EGFR T790M; enzyme activity; inhibitor; radiometric; 1 µM): 98%
CC/C(=N\NC(=O)NCc1cccc(O)c1)c1ccc(O)c(C)c1O  inhibition (Epidermal growth factor receptor (EGFR, Homo sapiens, UniProt P00533, del746-750/T790M); enzyme activity; inhibitor; 0.1 µM): -0.8%
COc1cc(-c2cn(C3CCc4c(F)cccc4N(CC(F)(F)F)C3=O)nn2)ccc1-n1cnc(C)c1 (centres unmarked)  remaining binding (Epidermal growth factor receptor (EGFR, Homo sapiens, UniProt P00533, A750P/del747-749); cell-free assay; competition with immobilised ligand; 1 µM): 100%
Cc1ccc(C(=O)Nc2ccc(CN3CCN(C)CC3)c(C(F)(F)F)c2)cc1C#Cc1cnc2cccnn12  remaining signal (EGFR del752-759; cell-free assay; 23.5 nM): 87%
CN(C)c1nccc(-c2cnc3ncccn23)n1  remaining binding (EGFR del746-750; binding; 1 µM): 60%
C[C@H](c1cccc(C#N)c1)n1cc(Cl)cc(C(N)=O)c1=N  remaining binding (EGFR del752-759; cell-free assay; competition with immobilised ligand; 1 µM): 99%
COc1ccnn2ncc(-c3ccnc(N(C)C)n3)c12  remaining binding (EGFR T790M; binding; 1 µM): 100%
O=C(Nc1cnn(-c2csc(C(=O)NC3COC3)c2)c1)Nc1c(F)cccc1Cl  remaining activity (EGFR; enzyme activity; inhibitor; 5 µM): 89.4%
